Experimental data as given in ChEMBL document CHEMBL1143122, “Novel analogs of D-e-MAPP and B13. Part 1: synthesis and evaluation as potential anticancer agents” (Bioorg Med Chem, 2008).

Tests used:
[1] = test system: NCI-H460; experiment: Antiproliferative activity against human NCI-H460 cells after 48 hrs; assay type: functional; settings: NCI-H460, 48 h
Outline: (§1)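 NCI 60-cell screen. Cells were grown in RPMI 1640 with 5% FBS and 2 mM L-glutamine, then plated at 5,000–40,000 cells/well according to doubling time and preincubated for 24 h at 37 °C in 5% CO2. Compounds were dissolved in DMSO at 400× the top final concentration and tested at five 10-fold dilutions from 10−4 to 10−8 M for 48 h. Growth was read spectrophotometrically; GI50 is 50% net protein reduction.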

[2] = Antiproliferative activity against human NCI-ADR-RES cells after 48 hrs; assay type: functional; outline: as §1
[3] = test system: U-251; experiment: Antiproliferative activity against human U251 cells after 48 hrs; assay type: functional; settings: U-251, 48 h
Outline: (§2)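 NCI 60-cell-line screen. Lines grown in RPMI 1640 with 5% fetal bovine serum and 2 mM L-glutamine, plated at 5,000–40,000 cells/well according to doubling time, left 24 h at 37 °C in 5% CO2. Drug stocks in DMSO at 400-fold the top final concentration. Five 10-fold dilutions, 10−4 to 10−8 M, incubated 48 h. Growth read spectrophotometrically as net protein; GI50 taken as 50% reduction.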

[4] = test system: NCI-H226; experiment: Antiproliferative activity against human NCI-H226 cells after 48 hrs; assay type: functional; settings: NCI-H226, 48 h; outline: as §1
[5] = test system: SN12C; experiment: Antiproliferative activity against human SN12C cells after 48 hrs; assay type: functional; outline: as §1
[6] = test system: UO-31; experiment: Antiproliferative activity against human UO31 cells after 48 hrs; assay type: functional; settings: UO-31, 48 h; outline: as §2
[7] = test system: M14; experiment: Antiproliferative activity against human M14 cells after 48 hrs; assay type: functional; settings: M14, 48 h; outline: as §1
[8] = test system: LOX IMVI; experiment: Antiproliferative activity against human LOXIMVI cells after 48 hrs; assay type: functional; outline: as §1
[9] = test system: SK-OV-3; experiment: Antiproliferative activity against human SKOV3 cells after 48 hrs; assay type: functional; settings: SK-OV-3, 48 h; outline: as §1
[10] = test system: SF-268; experiment: Antiproliferative activity against human SF268 cells after 48 hrs; assay type: functional; settings: SF-268, 48 h; outline: as §1
[11] = test system: IGROV-1; experiment: Antiproliferative activity against human IGROV1 cells after 48 hrs; assay type: functional; settings: IGROV-1, 48 h; outline: as §1
[12] = test system: SF-539; experiment: Antiproliferative activity against human SF539 cells after 48 hrs; assay type: functional; settings: SF-539, 48 h; outline: as §1
[13] = test system: OVCAR-5; experiment: Antiproliferative activity against human OVCAR5 cells after 48 hrs; assay type: functional; settings: OVCAR-5, 48 h; outline: as §1
[14] = test system: MCF7; experiment: Antiproliferative activity against human MCF7 cells after 48 hrs; assay type: functional, cell-based; settings: MCF7, 48 h
[15] = Antiproliferative activity against human HL60(TB) cells after 48 hrs; assay type: functional, HL-60(TB); settings: HL-60, 48 h
Outline: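 NCI 60-line panel screen: cells grown in RPMI 1640 with 5% fetal bovine serum and 2 mM L-glutamine, plated at 5,000–40,000 cells/well by doubling time, and preincubated 24 h at 37 °C in 5% CO2. Drugs were solubilised in DMSO at 400-fold the final maximum and tested at five 10-fold dilutions from 10−4 to 10−8 M for 48 h. Net protein was read spectrophotometrically, and the concentration giving 50% reduction was reported as log10 GI50.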

[16] = test system: NCI-H23; experiment: Antiproliferative activity against human NCI-H23 cells after 48 hrs; assay type: functional; settings: NCI-H23, 48 h; outline: as §1
[17] = test system: A549; experiment: Antiproliferative activity against human A549 cells after 48 hrs; assay type: functional; settings: A549, 48 h; outline: as §1
[18] = test system: HCT-15; experiment: Antiproliferative activity against human HCT15 cells after 48 hrs; assay type: functional; settings: Homo sapiens, HCT-15, 48 h; outline: as §1
[19] = test system: MDA-MB-435; experiment: Antiproliferative activity against human MDA-MB-435 cells after 48 hrs; assay type: functional; settings: Homo sapiens, MDA-MB-435, 48 h; outline: as §1
[20] = test system: COLO 205; experiment: Antiproliferative activity against human COLO205 cells after 48 hrs; assay type: functional; settings: COLO 205, 48 h; outline: as §1
[21] = test system: ACHN; experiment: Antiproliferative activity against human ACHN cells after 48 hrs; assay type: functional; outline: as §1
[22] = test system: OVCAR-4; experiment: Antiproliferative activity against human OVCAR4 cells after 48 hrs; assay type: functional; settings: OVCAR-4, 48 h; outline: as §1
[23] = test system: PC-3; experiment: Antiproliferative activity against human PC3 cells after 48 hrs; assay type: functional; settings: PC-3, 48 h; outline: as §1
[24] = test system: OVCAR-8; experiment: Antiproliferative activity against human OVCAR8 cells after 48 hrs; assay type: functional; settings: OVCAR-8, 48 h; outline: as §1
[25] = test system: CCRF-CEM; experiment: Antiproliferative activity against human CCRF-CEM cells after 48 hrs; assay type: functional; outline: as §1
[26] = test system: OVCAR-3; experiment: Antiproliferative activity against human OVCAR-3 cells after 48 hrs; assay type: functional; settings: OVCAR-3, 48 h; outline: as §1
[27] = test system: SNB-19; experiment: Antiproliferative activity against human SNB19 cells after 48 hrs; assay type: functional; settings: SNB-19, 48 h; outline: as §1
[28] = test system: HCT-116; experiment: Antiproliferative activity against human HCT116 cells after 48 hrs; assay type: functional; settings: HCT-116, 48 h; outline: as §1
[29] = test system: HCC 2998; experiment: Antiproliferative activity against human HCC2998 cells after 48 hrs; assay type: functional; settings: HCC 2998, 48 h; outline: as §1
[30] = test system: RXF 393; experiment: Antiproliferative activity against human RXF393 cells after 48 hrs; assay type: functional; settings: RXF 393, 48 h; outline: as §1
[31] = read-out: Log LC50 (the source's name) (converted)

SMILES: CCCCCCCCCCCCCCN[C@H](C)[C@@H](O)c1ccccc1.Cl
- GI50 [1]: 1.78 µM
- CC50 [1, 31]: 6.17 µM
- TGI ([1]; read-out: Log TGI (converted)): 3.31 µM
- GI50 [2]: 1.82 µM
- TGI ([2]; read-out: Log TGI (converted)): 3.55 µM
- GI50 [3]: 1.86 µM
- CC50 [3, 31]: 5.89 µM
- TGI ([3]; read-out: Log TGI (converted)): 3.31 µM
- GI50 [4]: 1.86 µM
- CC50 [4, 31]: 7.08 µM
- TGI ([4]; read-out: Log TGI (converted)): 3.63 µM
- GI50 [5]: 1.78 µM
- LC50 (50% net cell kill) [5]: 6.76 µM
- TGI ([5]; read-out: Log TGI (converted)): 3.47 µM
- GI50 [6]: 1.74 µM
- LC50 [6]: 5.89 µM
- TGI ([6]; read-out: Log TGI (converted)): 3.24 µM
- GI50 [7]: 1.86 µM
- LC50 [7]: 6.17 µM
- TGI ([7]; read-out: Log TGI (converted)): 3.39 µM
- GI50 [8]: 1.82 µM
- LC50 [8]: 5.89 µM
- TGI ([8]; read-out: Log TGI (converted)): 3.31 µM
- GI50 [9]: 2.34 µM
- CC50 [9, 31]: 9.77 µM
- TGI ([9]; read-out: Log TGI (converted)): 4.79 µM
- GI50 [10]: 1.78 µM
- LC50 [10]: 6.76 µM
- TGI ([10]; read-out: Log TGI (converted)): 3.47 µM
- GI50 [11]: 1.62 µM
- LC50 [11]: 5.75 µM
- TGI ([11]; read-out: Log TGI (converted)): 3.09 µM
- GI50 [12]: 1.35 µM
- LC50 [12]: 5.5 µM
- TGI ([12]; read-out: Log TGI (converted)): 2.69 µM
- GI50 [13]: 2 µM
- CC50 [13, 31]: 6.17 µM
- TGI ([13]; read-out: Log TGI (converted)): 3.47 µM
- IC50 [14]: 3.5 µM
- GI50 [15]: 0.0871 µM
- LC50 [15]: 6.61 µM
- TGI ([15]; read-out: Log TGI (converted)): 2.51 µM
- GI50 [16]: 2.14 µM
- CC50 [16, 31]: 7.94 µM
- TGI ([16]; read-out: Log TGI (converted)): 4.07 µM
- GI50 [17]: 1.74 µM
- CC50 [17, 31]: 6.31 µM
- TGI ([17]; read-out: Log TGI (converted)): 3.31 µM
- GI50 [18]: 1.82 µM
- LC50 [18]: 5.89 µM
- TGI ([18]; read-out: Log TGI (converted)): 3.24 µM
- GI50 [19]: 1.78 µM
- LC50 [19]: 5.62 µM
- TGI ([19]; read-out: Log TGI (converted)): 3.16 µM
- GI50 [20]: 1.91 µM
- CC50 [20, 31]: 6.17 µM
- TGI ([20]; read-out: Log TGI (converted)): 3.39 µM
- GI50 [21]: 1.86 µM
- CC50 [21, 31]: 5.89 µM
- TGI ([21]; read-out: Log TGI (converted)): 3.31 µM
- GI50 [22]: 2.14 µM
- LC50 [22]: 6.76 µM
- TGI ([22]; read-out: Log TGI (converted)): 3.8 µM
- GI50 [23]: 1.86 µM
- LC50 [23]: 5.89 µM
- TGI ([23]; read-out: Log TGI (converted)): 3.31 µM
- GI50 [24]: 1.82 µM
- TGI ([24]; read-out: Log TGI (converted)): 3.8 µM
- GI50 [25]: 1.45 µM
- CC50 [25, 31]: 7.59 µM
- TGI ([25]; read-out: Log TGI (converted)): 3.31 µM
- GI50 [26]: 1.74 µM
- LC50 [26]: 6.03 µM
- TGI ([26]; read-out: Log TGI (converted)): 3.24 µM
- GI50 [27]: 1.74 µM
- TGI ([27]; read-out: Log TGI (converted)): 3.09 µM
- GI50 [28]: 1.86 µM
- LC50 [28]: 5.75 µM
- TGI ([28]; read-out: Log TGI (converted)): 3.24 µM
- GI50 [29]: 1.86 µM
- CC50 [29, 31]: 6.46 µM
- TGI ([29]; read-out: Log TGI (converted)): 3.47 µM
- GI50 [30]: 1.38 µM
- CC50 [30, 31]: 5.5 µM
- TGI ([30]; read-out: Log TGI (converted)): 2.75 µM
